# Results as given in ChEMBL document CHEMBL4038302, “Fibroblast Activation Protein α Activated Tripeptide Bufadienolide Antitumor Prodrug with Reduced Cardiotoxicity” (J Med Chem, 2017).
# Experiments:
# Prolyl endopeptidase FAP [1] = target: T1, Prolyl endopeptidase FAP (Homo sapiens, UniProt Q12884); experiment: (§1) Prodrug activation assessed as recombinant human FAP-alpha mediated (S)-((3S,5R,8R,9S,10S,11S,13R,14S,17R)-11,14-dihydroxy-10,13-dimethyl-12-oxo-17-(2-oxo-2H-pyran-5-yl)hexadecahydro-1H-cyclopenta[a]phenanthren-3-yl) 2-amino-3-(1H-indol-3-yl)propanoate formation at 40 umol/L after 6 hrs in presence of FAP-alpha inhibitor talabostat by UPLC-MS/MS analysis; conditions: 40 µM
# T1 sequence (Q12884 whole entry): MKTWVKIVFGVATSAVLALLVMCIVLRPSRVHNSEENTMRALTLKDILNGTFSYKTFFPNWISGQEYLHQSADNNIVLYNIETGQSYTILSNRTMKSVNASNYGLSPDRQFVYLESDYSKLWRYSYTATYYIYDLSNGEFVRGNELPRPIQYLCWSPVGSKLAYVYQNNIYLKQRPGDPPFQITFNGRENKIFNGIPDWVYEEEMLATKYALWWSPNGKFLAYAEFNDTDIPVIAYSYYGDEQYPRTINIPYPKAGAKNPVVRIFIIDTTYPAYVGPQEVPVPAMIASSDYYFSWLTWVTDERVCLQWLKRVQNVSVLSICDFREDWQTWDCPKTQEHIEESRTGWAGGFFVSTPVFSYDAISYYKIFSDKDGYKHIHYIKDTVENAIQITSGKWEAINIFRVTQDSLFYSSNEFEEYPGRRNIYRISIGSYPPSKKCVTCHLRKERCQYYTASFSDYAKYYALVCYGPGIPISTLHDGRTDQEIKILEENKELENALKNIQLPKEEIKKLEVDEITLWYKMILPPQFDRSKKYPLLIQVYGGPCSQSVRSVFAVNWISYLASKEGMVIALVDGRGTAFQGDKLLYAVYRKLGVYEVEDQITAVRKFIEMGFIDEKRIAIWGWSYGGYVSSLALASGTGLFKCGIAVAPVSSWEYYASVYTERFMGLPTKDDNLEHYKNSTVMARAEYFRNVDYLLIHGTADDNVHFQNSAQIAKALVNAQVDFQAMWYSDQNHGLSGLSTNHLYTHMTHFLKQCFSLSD
# Summary of the method: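 Prodrug at 40 μmol/L incubated with rhFAPα at 0.45 μg/mL in 0.2 mL buffer at 37 °C for 6 h, with bufalin at 2 μmol/L as internal standard. Stopped with acetonitrile and spun at 18 000g for 15 min. Released active form measured by UPLC-MS/MS via peak-area ratio against a standard curve of 0.625–40 μmol/L.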
# [2] = Acute toxicity in iv dosed Kunming mouse measured less than 4 hrs post dose; assay type: organism-based; conditions: in vivo
# Summary of the method: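 Kunming mice (22.0−28.0 g), half male and half female, 10 groups of n = 10. Single iv dose on day 1 across five levels per compound (prodrug 29.98–50.00 μmol/kg; arenobufagin 4.50–8.00 μmol/kg). Watched continuously for 8 h for abnormal behaviour and deaths, then intermittently for 2 weeks, and sacrificed day 14. LD50 by Bliss method.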
# Mus musculus [3] = experiment: Toxicity in BALB/C nude mouse xenografted with human MDA-MB-231 cells assessed as body weight change at 12 umol/kg, iv administered starting on day 5 measured after day 22; assay type: organism-based; conditions: in vivo
# Mus musculus [4] = experiment: Toxicity in BALB/C nude mouse xenografted with human MDA-MB-231 cells assessed as histopathologic change in femur at 12 umol/kg, iv administered starting on day 5 measured after day 22 by hematoxylin-eosin staining-based assay; assay type: organism-based; conditions: in vivo
# Summary of the method: (§2)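 Tissues from dosed xenograft mice fixed for 24 h and paraffin-embedded. Sections of 5 μm, H&E stained; heart, liver, spleen, lung, kidney and femur examined by a pathologist blind to treatment.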
# Mus musculus [5] = experiment: Cardiotoxicity in BALB/C nude mouse xenografted with human MDA-MB-231 cells assessed as change in left ventricular internal systole dimension at 12 umol/kg, iv administered starting on day 5 measured after day 22 by echocardiography; assay type: toxicity, organism-based; conditions: in vivo
# Summary of the method: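 Same MDA-MB-231 xenograft mice, given daily iv doses in 5% HS15 from day 5. After 22 days of dosing, transthoracic echocardiography with a 21 MHz transducer under 1.5% isoflurane, supine. M-mode images taken from the parasternal short-axis view at the papillary muscle; IVSd, IVSs, LVIDd and LVIDs derived, n = 6.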
# MDA-MB-231 [6] = experiment: Antiproliferative activity against human MDA-MB-231 cells transfected with human FAP-alpha incubated for 48 hrs by MTT assay; assay type: functional, cell-based; conditions: MDA-MB-231, 48 h
# Summary of the method: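 Cells grown in DMEM with 10% FBS and 1% penicillin-streptomycin at 37 °C, 5% CO2; 10% heat-inactivated FBS used during cytotoxicity testing to exclude serum FAP activity. Viability read by MTT; IC50 as mean ± SEM of at least three independent experiments. Transfected lines were made from MDA-MB-231 with human FAPα plasmid or empty pCMV6-Entry vector and checked by Western blot at 48 h.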
# Prolyl endopeptidase FAP [7] = target: T1, Prolyl endopeptidase FAP; experiment: as §1, with “formation by measuring intrinsic clearance” for “formation”, “[…]” for “hrs in presence of FAP-alpha inhibitor talabostat”; conditions: 40 µM
# Mus musculus [8] = experiment: Toxicity in BALB/C nude mouse xenografted with human MDA-MB-231 cells assessed as abnormal behavioral at 12 umol/kg, iv administered starting on day 5 measured after day 22; assay type: organism-based; conditions: in vivo
# Mus musculus [9] = experiment: Toxicity in BALB/C nude mouse xenografted with human MDA-MB-231 cells assessed as abnormal food intake at 12 umol/kg, iv administered starting on day 5 measured after day 22; assay type: organism-based; conditions: in vivo
# Mus musculus [10] = experiment: Toxicity in BALB/C nude mouse xenografted with human MDA-MB-231 cells assessed as histopathologic change in spleen at 12 umol/kg, iv administered starting on day 5 measured after day 22 by hematoxylin-eosin staining-based assay; assay type: organism-based; conditions: in vivo; summary of the method: as §2
# MDA-MB-231 [11] = experiment: Antitumor activity against human MDA-MB-231 cells xenografted in BALB/C nude mouse assessed as tumor weight at 12 umol/kg, iv administered starting on day 5 measured after day 22 (reference value: 0.67 +/- 0.14 g); assay type: functional
# Summary of the method: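 Female BALB/C mice inoculated subcutaneously in the back with 1 × 10^7 MDA-MB-231 cells in Matrigel–PBS (1:1). From day 5, daily iv dosing in 5% Solutol-HS15 vehicle, with a vehicle control group. Tumours measured by caliper every 2 days (v = 0.5 × a × b²); tumour weight as mean ± SEM, n = 6, one-way ANOVA with Tukey's test.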
compound,measurement,setting,value
C[C@]12CC[C@H](OC(=O)[C@H](Cc3c[nH]c4ccccc34)NC(=O)[C@@H]3CCCN3C(=O)CNC(=O)OCc3ccccc3)C[C@H]1CC[C@@H]1[C@@H]2[C@H](O)C(=O)[C@]2(C)[C@@H](c3ccc(=O)oc3)CC[C@]12O,Drug metabolism,Prolyl endopeptidase FAP [1],Metabolite_Notdetected
same,LD50 at 4 h,[2],44 µmol/kg
same,Activity,Mus musculus [3],Non-Toxic
same,Activity,Mus musculus [4],Non-Toxic
same,Activity,Mus musculus [5],Non-Toxic
same,IC50,MDA-MB-231 [6],11.7 nM
same,CL,Prolyl endopeptidase FAP [7],65.89 mL/min/mg
same,Activity,Mus musculus [8],Non-Toxic
same,Activity,Mus musculus [9],Non-Toxic
same,Activity,Mus musculus [10],Non-Toxic
same,Activity,MDA-MB-231 [11],0.43 g
